# Legend:
# [1] = tested on: Mycobacterium tuberculosis; test: Antimycobacterial activity against Mycobacterium bovis BCG in 7H9 medium; type: functional; details: variant bovis BCG
# How it was run: (§1)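 M. bovis BCG MIC determined in liquid medium, comparing iron conditions: cells grown in 7H9/OADC (high iron) versus low-iron chelated Sauton's medium.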
# [2] = tested on: Mycobacterium tuberculosis; test: Antimycobacterial activity against Mycobacterium bovis BCG in low iron containing medium; type: functional; details: variant bovis BCG; how it was run: as §1
# [3] = tested on: Mycobacterium tuberculosis; test: Ratio of MIC for Mycobacterium bovis BCG in 7H9 medium to MIC for Mycobacterium bovis BCG in low iron containing medium; type: functional, variant bovis BCG
smiles,measurement,setting,value
O=C(O)c1ccc(-c2ccc([N+](=O)[O-])cc2)o1,MIC,[1],240 µM
same,MIC,[2],80 µM
same,Ratio,[3],3

# Reference: ChEMBL document CHEMBL4152320, “Discovery and development of novel salicylate synthase (MbtI) furanic inhibitors as antitubercular agents” (Eur J Med Chem, 2018)
